Legend:
Format in all cases: functional, cell-based
PC-3 = experiment: Cytotoxicity against human PC-3 cells assessed as reduction in cell viability incubated for 72 hrs by MTT assay; conditions: PC-3, 72 h
Outline: (§1)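 MTT viability assay. Cells kept in DMEM with 10% FBS at 37 °C and 5% CO2. Seeded at 5×10^3 cells per well and exposed to a range of compound concentrations from 20 mM DMSO stocks. IC50 is the mean of triplicate measurements.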

MDA-MB-231 = experiment: Cytotoxicity against human MDA-MB-231 cells assessed as reduction in cell viability incubated for 72 hrs by MTT assay; conditions: MDA-MB-231, 72 h; outline: as §1
SH-SY5Y = experiment: Cytotoxicity against human SH-SY5Y cells assessed as reduction in cell viability incubated for 72 hrs by MTT assay; outline: as §1

SMILES	IC50 (PC-3)	IC50 (MDA-MB-231)	IC50 (SH-SY5Y)
CCCCn1cnc2ccc(-c3ccc4nc(NC(=O)CC)[nH]c4c3)cc2c1=O	> 20 µM	> 20 µM	> 20 µM
CCCCC(=O)Nc1nc2ccc(-c3ccc4ncn(CCN5CCOCC5)c(=O)c4c3)cc2[nH]1	6.54 µM	3.85 µM	4.19 µM
CCS(=O)(=O)Nc1nc2ccc(-c3ccc4ncn(CC(=O)N5CCOCC5)c(=O)c4c3)cc2[nH]1	> 20 µM	> 20 µM	> 20 µM
CCS(=O)(=O)Nc1nc2ccc(-c3ccc4ncn(CCN5CCOCC5)c(=O)c4c3)cc2[nH]1	> 20 µM	> 20 µM	> 20 µM
O=C(Nc1nc2ccc(-c3ccc4ncn(CCN5CCOCC5)c(=O)c4c3)cc2[nH]1)c1ccccc1	> 20 µM	> 20 µM	> 20 µM
CCC(=O)Nc1nc2ccc(-c3ccc4ncn(CC(=O)N5CCOCC5)c(=O)c4c3)cc2[nH]1	> 20 µM	> 20 µM	> 20 µM

Source: ChEMBL document CHEMBL4765263, “Design, synthesis, biological evaluation of 6-(2-amino-1H-benzo[d]imidazole-6-yl)quinazolin-4(3H)-one derivatives as novel anticancer agents with Aurora kinase inhibition” (Eur J Med Chem, 2020)
